In ChEMBL document CHEMBL5252523, “Searching for New Leads for Tuberculosis: Design, Synthesis, and Biological Evaluation of Novel 2-Quinolin-4-yloxyacetamides” (J Med Chem, 2016):
Converted amounts (≈) assume the structure as drawn.

Columns and labels:
[1] = Cytotoxicity against human HepG2 cells assessed as cell growth inhibition incubated for 48 hrs by CellTiter-Glo reagent based analysis; type: toxicity
Outline: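 HepG2 cells kept in Eagle's MEM with 10% heat-inactivated FBS, 1% NEAA and penicillin/streptomycin, seeded at ~3000 cells/well onto pre-dispensed compound. Incubation was 48 h at 37 °C, 5% CO2. Plates were equilibrated to room temperature, CellTiter-Glo was added, and ATP luminescence was read after 10 min as the viability read-out.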

[2] = system: Mycobacterium tuberculosis; experiment: Antimycobacterial activity against Mycobacterium tuberculosis H37Rv ATCC 25618 assessed as inhibition of microbial growth incubated for 6 days by resazurin based assay; type: functional; conditions: H37Rv ATCC 25618, 144 h, time 6 day
Outline: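 Ten two-fold dilutions made in neat DMSO, tested in Middlebrook 7H9 with the H37Rv inoculum. Controls: isoniazid from 4 μg/ml as positive control; rifampicin 1 μM as no-growth control. Plates sat sealed at 37 °C without shaking for 6 days.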

[3] = Kinetic aqueous solubility of compound in phosphate buffer at pH 7.4 incubated for 1 hrs by CLND assay; type: physicochemical; conditions: read-out: Kinetic_solubility
[4] = molecular target: Voltage-gated inwardly rectifying potassium channel KCNH2 (Homo sapiens, UniProt Q12809); experiment: Inhibition of human ERG; type: toxicity
Sequence of Voltage-gated inwardly rectifying potassium channel KCNH2 (Q12809 whole entry): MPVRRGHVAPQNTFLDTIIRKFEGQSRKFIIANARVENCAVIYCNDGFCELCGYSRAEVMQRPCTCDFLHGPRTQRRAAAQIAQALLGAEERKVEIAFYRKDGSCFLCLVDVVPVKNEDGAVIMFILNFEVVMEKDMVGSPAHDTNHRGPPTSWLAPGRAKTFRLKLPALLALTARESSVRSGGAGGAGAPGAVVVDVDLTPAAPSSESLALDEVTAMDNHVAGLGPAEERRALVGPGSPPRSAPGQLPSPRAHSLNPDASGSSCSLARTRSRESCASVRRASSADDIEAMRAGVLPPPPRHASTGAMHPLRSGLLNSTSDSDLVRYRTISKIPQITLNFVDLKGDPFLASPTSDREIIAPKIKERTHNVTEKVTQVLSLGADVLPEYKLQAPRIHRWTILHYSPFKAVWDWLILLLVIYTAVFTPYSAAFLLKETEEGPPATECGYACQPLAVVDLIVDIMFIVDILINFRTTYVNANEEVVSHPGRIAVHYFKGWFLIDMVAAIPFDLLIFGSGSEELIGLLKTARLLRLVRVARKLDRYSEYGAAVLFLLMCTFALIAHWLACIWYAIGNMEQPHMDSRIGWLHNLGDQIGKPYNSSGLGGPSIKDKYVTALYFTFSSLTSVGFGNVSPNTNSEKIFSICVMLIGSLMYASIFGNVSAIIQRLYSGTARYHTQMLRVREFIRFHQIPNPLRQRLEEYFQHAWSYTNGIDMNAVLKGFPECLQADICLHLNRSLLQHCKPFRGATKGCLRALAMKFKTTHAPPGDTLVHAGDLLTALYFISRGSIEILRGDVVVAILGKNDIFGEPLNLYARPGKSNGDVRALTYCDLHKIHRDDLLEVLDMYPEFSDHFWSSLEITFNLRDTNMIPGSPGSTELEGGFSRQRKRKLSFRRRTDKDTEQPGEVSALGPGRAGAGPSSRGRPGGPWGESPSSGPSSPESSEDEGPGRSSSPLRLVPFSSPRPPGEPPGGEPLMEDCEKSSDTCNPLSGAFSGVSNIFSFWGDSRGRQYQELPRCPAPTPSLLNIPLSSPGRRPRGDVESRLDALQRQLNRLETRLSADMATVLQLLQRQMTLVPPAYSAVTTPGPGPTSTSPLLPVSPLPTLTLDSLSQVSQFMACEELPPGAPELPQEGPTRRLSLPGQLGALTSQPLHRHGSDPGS

[5] = Chromatographic hydrophobicity index, log D of the compound in phosphate buffer at pH 7.4 by UV-HPLC analysis; type: physicochemical
[6] = system: Mycobacterium tuberculosis; experiment: Antimycobacterial activity against Mycobacterium tuberculosis H37Rv ATCC 25618 expressing pATB45luc infected in PMA-stimulated human THP-1 cells assessed as inhibition of intracellular bacterial growth incubated for 4 days by BrightGlo luciferase assay; type: functional, organism-based; conditions: H37Rv ATCC 25618, THP-1, 96 h; for IC90: time 4 day
Outline: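 THP-1 cells grown in RPMI-1640 with 10% FBS, 1 mM pyruvate and 2 mM L-glutamine. Cells were PMA-differentiated (40 ng/ml) while infected with single-cell Mtb H37Rv-pATB45luc at MOI 1:1 for 4 h at 37 °C in a roller bottle, then washed four times. About 10000 cells/well were added onto pre-dispensed compound (max DMSO 0.5%) and incubated 4 days at 37 °C. Luciferase luminescence was read; IC50/IC90 came from nonlinear regression of dose-response curves.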

[7] = Stability of compound in CD1 mouse blood assessed as half life at 0.5 uM incubated upto 240 mins by LC-MS/MS analysis; type: ADME, tissue-based
Outline: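 Fresh CD1 mouse whole blood collected in EDTA tubes and spiked with compound. Three 300 μl aliquots were incubated at 37 °C. Supernatants were analysed by LC-MS/MS; analyte/internal standard ratios were normalised to time zero as % remaining, and half-life was taken from ln plots of % remaining.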

[8] = Artificial membrane permeability of the compound incubated for 3 hrs by HPLC analysis; type: ADME; conditions: PAMPA, read-out: permeability
[9] = Microsomal stability in mouse liver microsomes assessed as half life at 0.5 uM preincubated followed by NADPH addition and measured upto 30 mins by LC-MS/MS analysis; type: ADME, Microsome
[10] = Microsomal stability in human liver microsomes assessed as half life at 0.5 uM preincubated followed by NADPH addition and measured upto 30 mins by LC-MS/MS analysis; type: ADME, Microsome

| SMILES | IC50 at 48 h [1] [µM] | MIC [2] [µM] | solubility kinetic at 1 h [3] [µM] | IC50 [4] [µM] | chromatographic logD [5] | IC50 [6] [µM] | IC90 [6] [µM] | half-life at 0.5 µM [7] [min] | Papp at 3 h [8] [×10⁻⁶ cm/s] | half-life at 0.5 µM [9] [min] | half-life at 0.5 µM [10] [min] |
| --- | --- | --- | --- | --- | --- | --- | --- | --- | --- | --- | --- |
| COc1ccc2nc(C)cc(OCC(=O)Nc3ccc(Cl)cc3)c2c1 | > 100 | 3 | 9 (≈ 3.21 µg/mL) | 5.01 | 5.15 | 0.16 | 0.5 |  |  |  |  |
| COc1ccc2nc(C)cc(OCC(=O)Nc3ccc(Cl)cc3Cl)c2c1 | > 100 | 2 | 20.5 (≈ 8.02 µg/mL) |  | 6.4 | 0.79 | > 50 |  |  |  |  |
| COc1ccc2nc(C)cc(OCC(=O)Nc3cc(C)ccc3OC)c2c1 | > 100 | 2.5 | 9.5 (≈ 3.48 µg/mL) | 5.01 | 5.65 | 0.16 | 0.63 |  |  |  |  |
| COc1ccc2nc(C)cc(OCC(=O)Nc3cc(C)ccc3C)c2c1 | > 100 | 8 | 45.5 (≈ 15.9 µg/mL) |  | 5.05 |  |  | < 5 | 81 | < 5 | 24 |
| Cc1cc(C)cc(NC(=O)COc2cc(C)nc3ccc(C)cc23)c1 | 15.8 | 3.9 | 83 (≈ 27.8 µg/mL) |  | 5.95 |  |  | < 5 | 52 | < 5 | > 30 |
| COc1ccc2nc(C)cc(OCC(=O)Nc3c(C)cccc3C)c2c1 | > 100 | 125 | 112 (≈ 39.2 µg/mL) |  | 4.55 |  |  |  | 63 |  |  |
| COc1ccc2nc(C)cc(OCC(=O)Nc3cc(C)nc(C)n3)c2c1 | > 100 | > 250 | 5 (≈ 1.76 µg/mL) |  | 3.24 |  |  |  | 1.2 |  |  |
| COc1ccc2nc(C)cc(OCC(=O)N(C)c3cc(C)cc(C)c3)c2c1 | 50.1 | 109 | 373 (≈ 136 µg/mL) |  | 5.47 |  |  |  | 30 |  |  |
| CCOc1ccc2nc(C(F)(F)F)cc(OCC(=O)Nc3cc(C)cc(C)c3)c2c1 | > 100 | > 250 | < 1 |  | 7.55 |  |  |  | < 0.3 |  |  |
| COc1ccc2nc(C)cc(OCC(=O)Nc3ccncn3)c2c1 | > 100 | > 250 | 27.5 (≈ 8.92 µg/mL) |  | 2.53 |  |  |  | 52.5 |  |  |
| COc1ccc2nc(C)cc(OCC(=O)Nc3cccc(C)c3)c2c1 | 39.8 | 2 | 193 (≈ 64.9 µg/mL) |  | 4.83 |  |  | < 5 | 35.5 | < 5 | 23 |
| COc1ccc2nc(C)cc(OCC(=O)Nc3ccc(Cl)c(OC)c3)c2c1 | > 100 | > 125 | 13 (≈ 5.03 µg/mL) |  | 5.09 |  |  |  | 57 |  |  |
| COc1ccc2nc(C)cc(OCC(=O)Nc3cc(C)c(OC)c(C)c3)c2c1 | 7.94 | 1 | 17 (≈ 6.47 µg/mL) |  | 4.99 |  |  |  | 32 |  |  |
| COc1ccc2nc(C)cc(OCC(=O)NC3CONC3=O)c2c1 (configuration not stated) | > 100 | > 125 | ≥ 166 |  | 0.79 |  |  |  | < 1 |  |  |
| COc1ccc2nc(C)cc(OCC(=O)Nc3cc(F)cc(F)c3)c2c1 | > 100 | 3 | 13 (≈ 4.66 µg/mL) |  | 5.13 | 0.4 | 2.51 |  |  |  |  |
| COc1ccc2nc(C)cc(OCC(=O)Nc3ccccc3)c2c1 | 39.8 | 2 | 63 (≈ 20.3 µg/mL) |  | 4.28 |  |  |  | 37 |  |  |
| Cc1ncc2n1-c1ccc(Cl)cc1C(c1ccccc1F)=NC2 [MIDAZOLAM] |  |  |  |  |  |  |  |  |  | < 5 | 9 |
| COc1ccc2nc(C)cc(OCC(=O)Nc3ccccc3OC)c2c1 | > 100 | 1.4 |  |  | 4.68 | 0.5 | 1.58 |  |  | < 3 | 16 |
| COc1ccc(NC(=O)COc2cc(C)nc3ccc(OC)cc23)cc1 | > 100 | 0.6 | 108 (≈ 38.1 µg/mL) | 6.31 | 4.22 | 0.03 | 0.25 |  | 42 |  |  |
| COc1ccc2nc(C)cc(OCC(=O)Nc3cccnc3)c2c1 | > 100 | 62.5 | 32 (≈ 10.3 µg/mL) |  | 2.46 |  |  |  | 33 |  |  |
| Cc1cc(C)cc(NC(=O)COc2cc(C(F)(F)F)nc3c(C(F)(F)F)cccc23)c1 | > 100 | > 250 | < 1 |  | 7.73 |  |  |  | < 1 |  |  |
| COc1ccc2nc(C)cc(OCc3ccc4ccccc4n3)c2c1 | 31.6 | 32 | 21 (≈ 6.94 µg/mL) |  | 5.48 |  |  |  | 47 |  |  |
| COc1ccc2nc(C)cc(OCC(=O)Nc3cc(OC)c(OC)c(OC)c3)c2c1 | > 100 | 62 | 34 (≈ 14 µg/mL) |  | 3.95 |  |  |  | 62 |  |  |
